# This excerpt belongs to a sample that is enriched for hits.
# NLRP3 yeast inh: NALP3 inflammasome inhibitors in reconstituted yeast, primary screen, luminescence, uHTS; inhibition, % at 10 µM; hit rate 0.39% among 330,000; Yeast reconstituted NLRP3/ASC/caspase-1, beta-gal luminescence, 24 h;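 active means inhibition of 50% or more; inactive means inhibition below 50%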;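 further: plate controls were induced DMSO wells for no effect and uninduced yeast grown without galactose for full effect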
# T cruzi inh: inhibitors of intracellular T. cruzi growth, primary screen, luminescence, NIH3T3 host cells; T. cruzi beta-gal in NIH3T3, 90 h; inhibition, % (test concentration not listed); hit rate 1.4% among 300,000; AID 1885, 2009;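 active means mean inhibition across valid replicates above about 55%, limit read from the data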;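 further: signal also drops with host cell toxicity which is not excluded here; 0% = plate median of DMSO wells and 100% = zero luminescence signal; higher percent means less beta-gal luminescence so fewer parasites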
#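 assay system = mouse NIH/3T3 fibroblasts infected with β-gal-expressing T. cruzi Tulahuen C4 | input = 5,000 NIH/3T3 host cells per well | buffer or medium = DMEM plus 2% FBS | timing = 3 h host attachment, then at least 90 h co-culture | measured by = GalScreen luminescence, 60 min | evaluation = luminescence reflecting intracellular parasite burden, expressed as percent inhibition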
# Calb FLC: C. albicans growth inhibition with fluconazole, primary screen, CaCi-2 strain, Alamar Blue fluorescence | C. albicans CaCi-2 + fluconazole, 48 h | growth inhibition, % (no concentration beside the values) | hit rate 0.57% among 300,000;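 active means growth inhibition above about 58% in most replicates, limit read from the data, passing the limit was not always enough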;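 further: all wells also contain fluconazole at 8 µg/ml as a sub-toxic cotreatment; 0% = median of DMSO wells and 100% = median of geldanamycin control wells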
# PolyA inhibitor: polyadenylation inhibitors in yeast reporter cells, primary screen, luminescence, S. cerevisiae; AID 1875, 2009; S. cerevisiae SKY197-pL101 polyadenylation reporter, beta-gal luminescence; efflux-impaired pdr1/pdr3 knockout yeast; score 100 = 6 SD above DMSO; hit rate 0.02% among 300,000; activity score, % at 12 µM;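 active means lowest replicate activity score at least 50, where 100 means six control SD above control mean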;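 further: yeast exposed to compound for 9 h at 30 °C; higher score means more reporter readthrough which indicates perturbed polyadenylation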
# Lmaj promast: Leishmania major promastigote growth inhibition, primary screen | Leishmania major promastigotes, resazurin fluorescence viability | inhibition, % at 10 µM | hit rate 9% among 200,000 | AID 1063, 2008; in the data active means inhibition above about 50%;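 further: promastigotes grown with compound for 44 hours at 28 °C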
# NALP1 inh: NALP1 inflammasome inhibitors in reconstituted yeast, colorimetric, S. cerevisiae, triplicate retest; S. cerevisiae NALP1/ASC/caspase-1 growth, X-gal OD620, 72 h; inhibition, % at 10 µM; hit rate 0.61% among 280,000; AID 2071, 2009; in the data active means inhibition mostly above about 24%, no sharp cut-off; inactive means mostly below about 32%
# The depositor's hits bear a star; u = inconclusive; x = not tested or not shown.
SMILES,NLRP3 yeast inh,T cruzi inh,Calb FLC,PolyA inhibitor,Lmaj promast,NALP1 inh
CCOc1ccc(-n2cnc3sc(C)c(C)c3c2=O)cc1,26,5,2,-21,x,15
CS(=O)(=O)N1CCN=C1SCc1ccc([N+](=O)[O-])cc1,5,-16,-9,11,0,13
CCN(CC)S(=O)(=O)c1ccc(C(=O)Nc2ccc(Cc3ccncc3)cc2)cc1,9,48,19,-2,99*,-12
CCOC(=O)C1CCCN(C(=O)c2cnn3c(C(F)F)cc(-c4ccc(C)cc4)nc23)C1 (configuration not stated),14,39,12,-2,98*,21
CN1CCC(OC(=O)c2cccc(Cl)c2)CC1,-2,60*,-4,38,11,2
O=C(N/N=C/c1ccccn1)c1cc(-c2ccc(Cl)cc2)nc2ccccc12,16,44,61*,-21,98*,4
COc1cc2nc(NCCCN3CCN(C)CC3)n3nc(-c4ccccc4)nc3c2cc1OC,24,62*,1,2,101*,16
COCCNc1nc2nonc2nc1N(C)Cc1cccc2cnccc12,13,4,-1,5,1,-6
Cc1nn(Cc2ccc(Cl)cc2Cl)c(C)c1NC(=O)c1nn(C)cc1Cl,2,-19,-7,-8,-4,2
O=C1/C(=C/c2ccc(C(=O)O)cc2)CCC/C1=C\c1ccc(C(=O)O)cc1,13,-18,-14,24,66*,16
Cc1ccc(-c2csc(N(CC3CCCO3)C(=O)c3ccco3)n2)cc1 (configuration not stated),14,28,35,-12,76*,26
CC(C)(O[C@@H]1O[C@H](CO)[C@@H](O)[C@H](O)[C@H]1O)[C@H]1Cc2cc3ccc(=O)oc3cc2O1,-5,-17,3,-2,-6,8
Clc1ccc(Cl)c(OCc2cc(-c3ccccc3Cl)on2)c1,2,1,16,u,-3,4
COc1ccc(NC(=O)c2cc3cccc(OC)c3oc2=Nc2ccc(C(=O)O)cc2)cc1OC,x,3,23,-9,15,28*
Cc1cc(C)cc(NC(=O)CSc2nc(CSc3ccc(Cl)cc3)cc(=O)[nH]2)c1,-3,-1,-9,-6,x,34*
Cc1c(-c2ccc(Cl)cc2)oc(=O)c2c(N)n(-c3ccccc3)nc12,12,-1,-4,-23,0,11
C/C(=N\NC(=O)c1ccncc1)C12CC3CC(CC(C3)C1)C2,11,-18,2,15,-2,10
Nc1ccccc1SCC(O)Cn1ccc2ccccc21 (configuration not stated),28,-4,-6,8,x,-6
N#CCSc1nc(Nc2ccc3c(c2)OCO3)c2ccccc2n1,-8,35,2,-12,14,3
O=C(CNCc1cccs1)Nc1ccc(N2CCCCCC2)cc1,35,15,10,3,51*,24
N#CC1=C(N)Oc2c(ccc3cccnc23)C1c1cccnc1 (configuration not stated),20,11,104*,-10,-12,-12
O=C(c1cccs1)N1N=C(c2ccccc2)CC1c1ccc(O)cc1 (configuration not stated),12,1,-7,5,-3,22
CCC(C)(C)n1nnnc1C(c1cccnc1)N1CCCC(C)C1 (configuration not stated),-6,53,-9,2,87*,-14
CCCCN(C(=O)CCC(=O)Nc1cc(C)on1)C(C(=O)NC1CCCC1)c1cccc(OC)c1 (configuration not stated),-11,6,7,-15,x,17
CCOC(=O)c1nc(Nc2cc(Cl)ccc2OC)c2ccccc2n1,22,-1,-3,-20,x,4
C/C(=N\NC(=O)c1cc([N+](=O)[O-])cc([N+](=O)[O-])c1)c1ccco1,-4,57*,-23,-6,-1,10
CC(=O)NC/C(C)=N\Nc1ccc([N+](=O)[O-])cc1,23,-3,113*,-52,63*,28
